# Results published in ChEMBL document CHEMBL4725436, “Gibberellin JRA-003: A Selective Inhibitor of Nuclear Translocation of IKKα” (ACS Med Chem Lett, 2020).
# Active and inactive are the calls of the source. No cut-off for these calls is given here.
# What was measured:
# [1] = Selectivity index, ratio of IC50 for human HS895SK cells to EC50 for human RC-K8 cells measured after 24 hrs by CellTiter-Glo luminescent assay
# How it was run: (§1)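 High-throughput viability screen of test agents across a panel of 22 cancerous and noncancerous human cell lines. Viability was read by CellTiter-Glo luminescence.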
# HEK-293T = test: Cytotoxicity against human HEK293T cells assessed as reduction in cell viability measured after 24 hrs by CellTiter-Glo luminescent assay; assay type: cell-based; how it was run: as §1
# CA46 = test: Cytotoxicity against human CA46 cells assessed as reduction in cell viability measured after 24 hrs by CellTiter-Glo luminescent assay; assay type: functional, cell-based; settings: CA46, 24 h; how it was run: as §1
# [2] = Selectivity index, ratio of IC50 for human HS895SK cells to EC50 for human CA46 cells measured after 24 hrs by CellTiter-Glo luminescent assay; how it was run: as §1
# [3] = Cytotoxicity against human Hs895T cells assessed as reduction in cell viability measured after 24 hrs by CellTiter-Glo luminescent assay; assay type: functional, cell-based; how it was run: as §1
# [4] = Selectivity index, ratio of IC50 for human Hs578Bst cells to EC50 for human HS578T cells measured after 24 hrs by CellTiter-Glo luminescent assay; assay type: toxicity; settings: Hs578Bst cells (IC50) versus HS578T cells (EC50); how it was run: as §1
# [5] = Selectivity index, ratio of IC50 for human Hs888Lu cells to EC50 for human RC-K8 cells measured after 24 hrs by CellTiter-Glo luminescent assay; assay type: toxicity; settings: Hs888Lu cells (IC50) versus RC-K8 cells (EC50); how it was run: as §1
# [6] = molecular target: T1, Inhibitor of nuclear factor kappa-B kinase subunit beta (Homo sapiens) (UniProt O14920); test: Inhibition of IKK beta nuclear translocation in human HEK-293T cells assessed as reduction in IKK beta level in nucleus at 15 uM pretreated with compound for 1 hr followed by stimulation with IL-1 beta for 3 hrs by western blot analysis; assay type: subcellular
# T1 sequence (whole entry): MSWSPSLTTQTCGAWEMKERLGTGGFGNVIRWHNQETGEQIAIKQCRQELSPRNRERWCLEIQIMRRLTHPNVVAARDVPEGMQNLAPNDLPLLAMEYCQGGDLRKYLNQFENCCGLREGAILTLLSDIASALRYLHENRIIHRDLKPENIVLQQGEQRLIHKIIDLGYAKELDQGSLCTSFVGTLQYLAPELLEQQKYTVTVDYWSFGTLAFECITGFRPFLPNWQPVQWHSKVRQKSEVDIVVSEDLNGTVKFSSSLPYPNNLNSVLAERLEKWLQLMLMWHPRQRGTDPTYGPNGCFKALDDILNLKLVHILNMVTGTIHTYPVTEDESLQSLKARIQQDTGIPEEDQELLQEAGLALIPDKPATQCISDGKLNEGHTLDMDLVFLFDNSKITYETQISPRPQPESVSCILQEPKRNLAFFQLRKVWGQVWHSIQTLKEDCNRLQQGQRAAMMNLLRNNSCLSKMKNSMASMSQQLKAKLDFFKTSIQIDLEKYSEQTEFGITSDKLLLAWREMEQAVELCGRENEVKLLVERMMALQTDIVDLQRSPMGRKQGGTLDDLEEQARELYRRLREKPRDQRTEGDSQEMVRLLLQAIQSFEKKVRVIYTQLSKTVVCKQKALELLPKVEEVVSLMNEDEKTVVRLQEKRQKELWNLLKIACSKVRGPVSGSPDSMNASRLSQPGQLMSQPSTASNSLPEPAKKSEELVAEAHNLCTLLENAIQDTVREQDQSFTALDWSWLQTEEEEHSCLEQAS
# How it was run: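 HEK 293T cells were pretreated with vehicle or test agent, then stimulated with IL-1β (or vehicle). Cells were lysed and nuclei separated, and the cytosolic and nuclear fractions were each probed for IKKα and IKKβ by Western blotting.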
# [7] = Selectivity index, ratio of IC50 for human Hs578Bst cells to EC50 for human RC-K8 cells measured after 24 hrs by CellTiter-Glo luminescent assay; assay type: toxicity; settings: Hs578Bst cells (IC50) versus RC-K8 cells (EC50); how it was run: as §1
# [8] = Selectivity index, ratio of IC50 for human HS895SK cells to EC50 for human SU-DHL-4 cells measured after 24 hrs by CellTiter-Glo luminescent assay; how it was run: as §1
# [9] = Inhibition of IKKalpha/IKKbeta in human HEK293T cells transfected with firefly luciferase gene assessed as inhibition of IL-1 beta-stimulated NF-kappaB signalling preincubated for 1 hr followed by IL-1 beta stimulation measured after 3 hrs by luciferase reporter gene assay; assay type: cell-based; settings: HEK-293T
# RCK8 = test: Cytotoxicity against human RC-K8 cells assessed as reduction in cell viability measured after 24 hrs by CellTiter-Glo luminescent assay; assay type: functional, cell-based; settings: RCK8, 24 h; how it was run: as §1
# [10] = molecular target: T1, Inhibitor of nuclear factor kappa-B kinase subunit beta (Homo sapiens); test: Inhibition of JRA-031 binding to IKKbeta in TNF-alpha-stimulated human HEK293T cells at 1 uM pretreated with compound for 1 hr followed by labeling with JRA-031 for 1 hr followed by stimulation with TNF-alpha for 1 hr by pull down based mass spectrometry; assay type: cell-based; settings: HEK-293T
# [11] = molecular target: T2, Inhibitor of nuclear factor kappa-B kinase subunit alpha (Homo sapiens) (UniProt O15111); test: Inhibition of IKKalpha in human HeLa cells assessed as reduction in IL-1 beta-stimulated IKK alpha nuclear translocation at 10 uM pretreated with compound for 4 hrs followed by stimulation with IL-1 beta for 1 hr by immunohistochemical staining/confocal microscopy; assay type: cell-based
# T2 sequence (whole entry): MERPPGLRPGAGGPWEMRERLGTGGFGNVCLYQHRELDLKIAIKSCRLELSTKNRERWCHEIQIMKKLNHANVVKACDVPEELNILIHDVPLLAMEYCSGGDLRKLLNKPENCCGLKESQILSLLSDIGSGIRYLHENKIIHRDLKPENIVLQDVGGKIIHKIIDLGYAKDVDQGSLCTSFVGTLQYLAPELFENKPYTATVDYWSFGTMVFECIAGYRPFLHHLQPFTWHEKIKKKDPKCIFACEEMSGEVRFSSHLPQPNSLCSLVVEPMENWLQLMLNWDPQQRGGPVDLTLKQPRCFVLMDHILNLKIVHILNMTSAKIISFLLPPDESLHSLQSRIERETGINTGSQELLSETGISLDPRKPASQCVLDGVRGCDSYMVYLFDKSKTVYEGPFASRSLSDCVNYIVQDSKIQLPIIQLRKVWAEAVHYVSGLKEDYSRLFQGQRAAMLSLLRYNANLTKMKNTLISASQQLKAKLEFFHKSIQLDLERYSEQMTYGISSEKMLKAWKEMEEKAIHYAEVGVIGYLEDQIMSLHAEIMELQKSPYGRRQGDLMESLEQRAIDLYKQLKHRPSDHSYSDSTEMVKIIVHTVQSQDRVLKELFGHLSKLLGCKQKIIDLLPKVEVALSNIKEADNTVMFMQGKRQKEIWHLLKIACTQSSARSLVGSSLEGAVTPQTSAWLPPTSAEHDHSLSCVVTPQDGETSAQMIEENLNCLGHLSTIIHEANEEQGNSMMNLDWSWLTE
# How it was run: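 HeLa cells were pretreated with DMSO or test agent for 4 h, then stimulated with IL-1β (or vehicle) for 1 h. NF-κB pathway members were immunostained with AF488-tagged antibodies, nuclei were counterstained with DAPI, and compartmental localization was imaged by confocal microscopy.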
structure (smiles),measurement,setting,value
C=C1C[C@]23C[C@@]1(O)CC[C@H]2[C@@]12C=CC(=O)[C@@](C)(C(=O)O1)[C@H]2[C@@H]3C(=O)OC,Ratio IC50/EC50,[1],500
same,IC50,HEK-293T,> 10 µM
same,EC50,CA46,< 0.04 µM
same,Ratio IC50/EC50,[2],500
same,EC50,[3],9.2 µM
same,selectivity ratio at 24 h,[4],500
same,selectivity ratio at 24 h,[5],500
same,inhibition,[6],Active
same,selectivity ratio at 24 h,[7],500
same,Ratio IC50/EC50,[8],500
same,IC50,[9],6 µM
same,EC50,RCK8,< 0.04 µM
same,inhibition,[10],Active
same,inhibition,[11],Active
